UPR XBP1 act: adaptive UPR (XBP1) activation. CHO-XBP1 luciferase reporter, IRE1-XBP1 UPR activation, luminescence; percent of tunicamycin response, DMSO as zero. activation, % at 20 µM. 330,000 compounds, 0.33% hits;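 active = versus positive control, 20 µM dose yields 30% or more activation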;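 also: 100% = tunicamycin at 10 µg/mL and 0% = DMSO only wells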
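Assay system: IRE1-XBP1 luciferase reporter CHO line. Input: 1000 cells/well. Buffer or medium: F12 with 10% serum. Doses: 20 µM, 1% DMSO. Times: overnight seeding at 37 °C, 6 h compound treatment at 37 °C. Technique: Steady-Glo luciferase glow luminescence, 10 min after reagent addition.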
UPR CHOP act: activators of apoptotic arm of unfolded protein response (CHOP). CHO-CHOP luciferase reporter, UPR activation, luminescence; percent of tunicamycin response over DMSO baseline. activation, % at 10 µM. 330,000 compounds, 0.34% hits;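 active = at 10 µM dose, activation of 40% or more, normalized to positive control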;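 also: 100% = tunicamycin at 10 µg/mL and 0% = DMSO alone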
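System: CHO-CHOP luciferase reporter cell line; amount: 500 cells/well; buffer or medium: F12 medium containing 10% fetal bovine serum; incubation: 6 h compound exposure at 37 °C after overnight seeding; measured by: luciferase luminescence after 10 min with Steady-Glo reagent; evaluation: % reporter activation, DMSO baseline versus tunicamycin full activation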
Gli-Sufu block: Gli-Sufu pathway antagonism. Sufu-KO-LIGHT fibroblasts, Gli luciferase reporter luminescence. inhibition, % at 5 µM. 340,000 compounds, 0.74% hits. AID 588413;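 active = inhibition above about 55%, limit read from the data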;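 also: 0% = DMSO-treated cells and 100% = wells with medium but no cells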
Jurkat NFkB inh: inhibitors of the PMA/ionomycin-induced NF-kB reporter in Jurkat cells; PMA/ionomycin-induced NF-kB luciferase reporter, luminescence; inhibition, % at 4 µM; 330,000 compounds, 0.53% hits; in the data active = inhibition above about 50%
CHOP inhibitor: CHOP inhibition in unfolded protein response | AID 2732 | 220,000 compounds, 3.8% hits | CHO-K1 CHOP-promoter luciferase, tunicamycin-induced, 15-18 h | inhibition, % at 10 µM;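 active = compounds that reduced the stress-induced luciferase reporter signal by more than about 70% of percent inhibition, limit read from the data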;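 also: 0% = tunicamycin plus vehicle and 100% = wells without tunicamycin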
697 NFkB inh: inhibitors of the PMA/ionomycin-induced NF-kB reporter in 697 B cells. inhibition, % at 4 µM. 330,000 compounds, 0.33% hits. 697 B-cell NF-kB luciferase reporter, 16 h. AID 435022; in the data active = inhibition above about 35%
UPR XBP1 confirm: confirmation of adaptive unfolded protein response (XBP1) activators; shares compounds with UPR XBP1 act; CHO-XBP1 IRE1-XBP1 luciferase reporter, luminescence; activation, % at 20 µM; 1,000 compounds, 63% hits; AID 485299;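 active = reporter signal at least 30% of the positive control's activation in two or more of four replicate wells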;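 also: plate controls were DMSO negative control for no effect and tunicamycin 10 µg/mL positive control for full effect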
* = called active by the depositor; / = not tested or not shown. Hits are enriched below; roughly 3.9% of the tested compounds scored in any of these assays.

SMILES	UPR XBP1 act	UPR CHOP act	Gli-Sufu block	Jurkat NFkB inh	CHOP inhibitor	697 NFkB inh	UPR XBP1 confirm
CC1=CC(C)[C@H](/C=N/n2c(=O)[nH]c3c([nH]c4ccc(C)cc43)c2=O)C(C)C1 (stereo partly drawn)	87*	3	8	6	26	12	99*
O=C(NC(=Nc1nc2ccccc2o1)NC(=O)c1ccccc1)c1ccccc1	32*	12	-59	-66	61	-61	29
CO[C@H]1O[C@H](C)[C@@H](O)C[C@H]1NC(=O)OCc1ccccc1	-4	-1	-1	1	/	-6	/
O=C(Nc1ccc(Cl)cc1N1CCOCC1)C1CCCCC1	2	-3	0	4	/	-14	/
O=C(CC1C[C@H](C(=O)N2CCCCC2)[C@@]2(CCc3ccccc3)c3[nH]c4ccccc4c3CCN2C1=O)NCCC1=CCCCC1 (stereo partly drawn)	126*	40	5	-8	/	-1	93*
O=C(Nc1ccc([N+](=O)[O-])cc1)c1nc[nH]c1C(=O)NC1CCCCC1	166*	24	-10	15	57	6	172*
CC1(C)CC[C@@]23CC[C@]4(C)[C@@](OC2=O)(C3C1)[C@H]1O[C@H]1C1[C@@]2(C)CC[C@H](O)C(C)(C)C2CC[C@]14C (stereo partly drawn)	50*	0	-1	12	/	21	46*
COc1ccc(CN2CC(C(=O)NCCCN3CCCCC3)CC2=O)cc1 (stereo not drawn)	2	1	-6	-4	/	17	/
COc1ccc2[nH]c3nc(SCc4nnc(-c5ccc(C)cc5)o4)nnc3c2c1	71*	7	1	16	20	5	190*
O=C(CN(C(=O)CCC(=O)Nc1ccccn1)C1CCCC1)NCc1ccccc1	5	1	-10	1	/	20	/
Cc1nc(SCC(=O)N(C)C2CCS(=O)(=O)C2)c(C#N)c(C)c1C (stereo not drawn)	-1	-1	2	-23	/	-20	/
COc1ccccc1C1C([N+](=O)[O-])=CC([N+](=O)[O-])=CN1C (stereo not drawn)	51*	25	-14	20	43	16	0
COc1ccc(OC)c(-c2nnc3n2N=C(c2ccc(OC)c(OCC4CC4)c2)CS3)c1	32*	1	55	-6	/	-2	35*
CC1(C)NC(=O)N(CC(=O)OCC(=O)NC(=O)c2ccccc2)C1=O	0	0	-5	6	/	0	/
CC(C)(C)C1CCc2sc(-c3nnc(CCl)o3)cc2C1 (stereo not drawn)	44*	35	-17	-25	-15	-34	10
COc1ccc(C2(c3ccc(OC)cc3)NC(=O)N(CC(=O)N(C)C3CCC(C)CC3)C2=O)cc1 (stereo not drawn)	-2	0	-1	16	/	18	/
CC(=O)O[C@H]1[C@@H](O)[C@H](O)[C@H](Oc2c(O)c(C)c3c4c2[C@@H](C)CC[C@@H]4[C@@H](C)C[C@H]3C=C(C)C)O[C@H]1C	47*	5	6	17	/	-12	21
CCOC(=O)C(=O)N1CCN(c2nc(-c3ccc(Cl)cc3)cs2)CC1	-5	-1	8	4	/	9	/
COc1ccc(S(=O)(=O)N2c3cc(Cl)ccc3Oc3nc4ccccc4nc32)cc1	39*	2	47	37	/	-29	31*
CC(=O)Nc1cccc(C(=O)NNC(=O)c2ccccc2-n2cccc2)c1	1	1	-4	-1	/	19	/
CC(=O)Nc1ccc(S(=O)(=O)N(C)CC(=O)N/N=C/c2ccncc2)cc1	-3	1	-10	2	/	-6	/
CCOc1ccc(S(=O)(=O)N(CC)CC(=O)NC2CC2)cc1	1	2	5	3	/	15	/
COc1ccc(/C=N/NC(=O)c2cccc([N+](=O)[O-])c2)c2ccccc12	77*	2	-1	-2	/	-6	34*
O=C(NCC1CCCO1)c1nn2c(C(F)(F)F)cc(-c3cc(Br)cs3)nc2c1Br (stereo not drawn)	42*	6	-16	-6	/	4	40*
Oc1cc(-c2ccc(N3CCCCC3)nc2)cc2cccnc12	56*	7	21	-83	/	-75	52*
SMILES	UPR XBP1 act	UPR CHOP act	Gli-Sufu block	Jurkat NFkB inh	CHOP inhibitor	697 NFkB inh	UPR XBP1 confirm
CC1CC(C)CN(C(=O)Cn2c(=O)n(CCCC(=O)NCc3ccco3)c(=O)c3sccc32)C1 (stereo not drawn)	0	0	-4	-12	/	-7	/
Brc1ccc(C2=Nn3c(nnc3-c3n[nH]c4c3CCC4)SC2)cc1	37*	1	47	48	/	18	49*
N=c1c(S(=O)(=O)c2ccccc2)cc2c(=O)n3ccccc3nc2n1C1CCCC1	30*	1	0	5	/	-4	23
CCOc1nc2cnccc2n(CC(=O)Nc2c(C)cccc2CC)c1=O	1	-1	6	-7	/	9	/
COc1ccc(-c2cc(C(F)F)n3ncc(C(=O)N4CCc5ccccc5C4)c3n2)cc1	38*	-1	14	-3	51	7	73*
CC(C)CN=C(NS(=O)(=O)c1ccccc1)C(Cl)(Cl)Cl	47*	10	22	4	54	16	60*
C[C@H](CO)N1C[C@H](C)[C@@H](CN(C)CC2CCCCC2)Oc2ccc(NC(=O)Cn3cnnn3)cc2C1=O	-2	-2	0	4	/	-2	/
Nc1nc(Nc2cccc(F)c2)nc2ccccc12	40*	19	-55	-109	21	-133	42*
COC(=O)c1nn(-c2ccccc2)nc1-c1nn(-c2ccccc2)nc1C(=O)OC	39*	5	-36	4	-13	-18	18
COc1cccc(N2CCN(c3ccc4nnc(CCC(=O)Nc5ccc(OC)c(OC)c5)n4n3)CC2)c1	-2	1	19	16	/	5	/
COc1cc(/C=N/Nc2nc(Nc3ccccc3)nc(-n3nc(C)cc3C)n2)cc(OC)c1OC	72*	19	15	39	-27	21	90*
CCOc1ccc(NC(=O)CSc2nnc(NC(=O)C3CC3)s2)cc1	7	0	-22	3	/	19	/
Cc1ccccc1NC(=O)CCNS(=O)(=O)c1cccc2nsnc12	-5	-2	-19	-3	/	28	/
Cn1c(-c2ccccc2)c(/C=N/NC(=O)c2ccc(O)cc2)c2ccccc21	35*	11	-31	-32	52	-42	63*
Cc1cc(C)c2c(c1)SC1=NC(c3ccccc3)(C(F)(F)F)NC(=O)N12 (stereo not drawn)	46*	38	15	-19	94*	-35	22
